Source: ChEMBL document CHEMBL3603784, “Novel hybrids of 3-n-butylphthalide and edaravone: Design, synthesis and evaluations as potential anti-ischemic stroke agents” (2015)
Calls of active or inactive are those of the source. The calls are words filed in the database; no cut-off is given here.

Tests used:
[1] = Antiplatelet activity in rabbit platelet rich plasma assessed as inhibition of arachidonic acid-induced platelet aggregation at 0.1 mM preincubated for 5 mins followed by arachidonic acid addition measured after 5 mins by Born's turbidimetric method relative to control; type: functional; details: Oryctolagus cuniculus
Procedure, shortened: (§1)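 Rabbit PRP was taken from centrifugation supernatant, and PPP was obtained at 3000 rpm for 10 min. PRP was pretreated in duplicate with test agent or vehicle for 5 min at 37 °C, then given ADP (10 µM) or AA (1 mM). Aggregation was followed turbidimetrically by optical density. Results are % inhibition versus vehicle-treated, inducer-exposed samples, n = 6, mean ± SD.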

[2] = Antiplatelet activity in rabbit platelet rich plasma assessed as inhibition of ADP-induced platelet aggregation at 0.1 mM preincubated for 5 mins followed by ADP addition measured after 5 mins by Born's turbidimetric method relative to control; type: functional; details: Oryctolagus cuniculus; procedure, shortened: as §1
[3] = system: PC-12; test: Antioxidant activity in rat PC12 cells assessed as reduction of H2O2/Fe2+-mediated hydroxyl radical formation at 10 uM preincubated for 1 hr followed by H2O2/Fe2+ addition by Griess assay; type: functional
Procedure, shortened: (§2)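 PC12 cells grown in DMEM with 10% heat-inactivated horse serum, 5% FBS, 1.0 mM sodium pyruvate, penicillin/streptomycin, 37 °C, 5% CO2. Cells pretreated in triplicate for 1 h, then exposed to 1 mM H2O2/20 µM Fe2+ (pH 7.4). After a medium change, cells were collected in 0.5 mL phosphate buffer (pH 7.4). Hydroxyl radical activity was read by Griess assay.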

[4] = system: PC-12; test: Antioxidant activity in rat PC12 cells assessed as reduction of NADH-mediated superoxide anion radical formation at 10 uM preincubated for 1 hr followed by NADH addition by NBT assay in presence of NBP; type: functional
Procedure, shortened: (§3)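 PC12 cells were cultured as for the other PC12 assays and pretreated in triplicate for 1 h. Each tube then received DMSO, 468 µM NADH and 300 µM NBT. Superoxide activity was read by NBT assay, with DMSO used to fully dissolve the formazan.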

[5] = Neuroprotective activity against H2O2-induce cell damage in rat PC12 cells assessed as cell viability at 10 uM preincubated for 1 hr followed by H2O2 induction measured after 3 hrs by MTT assay in presence of NBP (reference value: 50.85%); type: functional; details: PC-12, read-out: Activity
[6] = system: PC-12; test: Antioxidant activity in rat PC12 cells assessed as reduction of H2O2/Fe2+-mediated hydroxyl radical formation at 10 uM preincubated for 1 hr followed by H2O2/Fe2+ addition by Griess assay in presence of NBP; type: functional; procedure, shortened: as §2
[7] = system: PC-12; test: Antioxidant activity in rat PC12 cells assessed as reduction of NADH-mediated superoxide anion radical formation at 10 uM preincubated for 1 hr followed by NADH addition by NBT assay; type: functional; procedure, shortened: as §3
[8] = Antiplatelet activity in rabbit platelet rich plasma assessed as inhibition of arachidonic acid-induced platelet aggregation at 0.1 mM preincubated for 5 mins followed by arachidonic acid addition measured after 5 mins by Born's turbidimetric method in presence of NBP relative to control; type: functional; details: Oryctolagus cuniculus; procedure, shortened: as §1
[9] = Neuroprotective activity against H2O2-induce cell damage in rat PC12 cells assessed as cell viability at 10 uM preincubated for 1 hr followed by H2O2 induction measured after 3 hrs by MTT assay (reference value: 50.85%); type: functional; details: PC-12, read-out: Activity
[10] = Antiplatelet activity in rabbit platelet rich plasma assessed as inhibition of ADP-induced platelet aggregation at 0.1 mM preincubated for 5 mins followed by ADP addition measured after 5 mins by Born's turbidimetric method in presence of NBP relative to control; type: functional; details: Oryctolagus cuniculus; procedure, shortened: as §1
[11] = Neuroprotective activity against H2O2-induce cell damage in rat PC12 cells assessed as cell viability at 1 uM preincubated for 1 hr followed by H2O2 induction measured after 3 hrs by MTT assay (reference value: 50.85%); type: functional; details: PC-12, read-out: Activity
[12] = system: PC-12; test: Neuroprotective activity against H2O2-induce cell damage in rat PC12 cells assessed as cell viability at 10 uM preincubated for 1 hr followed by H2O2 induction measured after 3 hrs by MTT assay; type: functional, cell-based
[13] = Antiplatelet activity in rabbit platelet rich plasma assessed as inhibition of ADP-induced platelet aggregation at 0.1 mM preincubated for 5 mins followed by ADP addition measured after 5 mins by Born's turbidimetric method in presence of edaravone relative to control; type: functional; details: Oryctolagus cuniculus; procedure, shortened: as §1
[14] = Antiplatelet activity in rabbit platelet rich plasma assessed as inhibition of arachidonic acid-induced platelet aggregation at 0.1 mM preincubated for 5 mins followed by arachidonic acid addition measured after 5 mins by Born's turbidimetric method in presence of edaravone relative to control; type: functional; details: Oryctolagus cuniculus; procedure, shortened: as §1
[15] = system: PC-12; test: Antioxidant activity in rat PC12 cells assessed as reduction of H2O2/Fe2+-mediated hydroxyl radical formation at 10 uM preincubated for 1 hr followed by H2O2/Fe2+ addition by Griess assay in presence of edaravone; type: functional; procedure, shortened: as §2
[16] = system: PC-12; test: Antioxidant activity in rat PC12 cells assessed as reduction of NADH-mediated superoxide anion radical formation at 10 uM preincubated for 1 hr followed by NADH addition by NBT assay in presence of edaravone; type: functional; procedure, shortened: as §3
[17] = Neuroprotective activity against H2O2-induce cell damage in rat PC12 cells assessed as cell viability at 10 uM preincubated for 1 hr followed by H2O2 induction measured after 3 hrs by MTT assay in presence of edaravone (reference value: 50.85%); type: functional; details: PC-12, read-out: Activity

| Compound | inhibition at 100 µM [1] | inhibition at 100 µM [2] | Activity [3] | Activity [7] | viability at 10 µM [9] | other results |
| --- | --- | --- | --- | --- | --- | --- |
| CCCCC(OC(C)=O)c1ccccc1C(=O)Oc1cc(C)nn1-c1ccccc1 (centres undefined) | 15.4% | 23% |  |  |  |  |
| CC1=NN(c2ccccc2)C(=O)C1 [EDARAVONE] | 25.5% | 24.8% | 25.2753 U/ml | 97.6942 U/L | 76.9% | Activity [4]: 140.787 U/L; viability at 10 µM [5]: 76.6%; Activity [6]: 36.8347 U/ml; inhibition at 100 µM [8]: 42.5%; inhibition at 100 µM [10]: 28.1% |
| CC(=O)Oc1ccccc1C(=O)O [ASPIRIN] | 16.2% |  | 30.6956 U/ml | 79.3793 U/L | 77.4% |  |
| CCCCC(OC(C)=O)c1ccccc1C(=O)Oc1cc(C(F)(F)F)nn1-c1ccc(Cl)cc1 (centres undefined) | 26.6% | 23.2% |  |  | 83% |  |
| CCCCC(OC(C)=O)c1ccccc1C(=O)Oc1cc(C)nn1-c1ccc(F)cc1 (centres undefined) | 59.9% | 31.8% | 65.51 U/ml | 141.49 U/L | 93.3% | viability at 1 µM [11]: 88.1% |
| CC1=NN(c2ccc(F)cc2)C(=O)C1 | 24.3% | 13.5% | 31.7447 U/ml | 117.579 U/L |  | Activity [12]: Active |
| CCCCC(OC(C)=O)c1ccccc1C(=O)Oc1cc(C(F)(F)F)nn1-c1ccc(F)cc1 (centres undefined) | 27.5% | 13.6% |  |  |  |  |
| CCCCC(OC(C)=O)c1ccccc1C(=O)Oc1cc(C)nn1-c1ccc(OC)cc1 (centres undefined) | 29.4% | 30.2% |  |  |  |  |
| CCCCC(OC(C)=O)c1ccccc1C(=O)Oc1cc(C)nn1-c1cccc(Cl)c1 (centres undefined) | 46.1% | 35.2% |  |  |  |  |
| Clc1ccccc1CN1CCc2sccc2C1 [TICLOPIDINE] |  | 11.5% | 15.0616 U/ml | 26.9592 U/L | 67.2% |  |
| CCCCC(OC(C)=O)c1ccccc1C(=O)Oc1cc(C)nn1-c1ccc([N+](=O)[O-])cc1 (centres undefined) | 39.6% | 33.9% |  |  | 85.2% |  |
| CCCCC1OC(=O)c2ccccc21 (racemic) [RAC-3-N-BUTYLPHTHALIDE] | 14.1% | 22.9% | 16.2026 U/ml | 36.7429 U/L | 71% | inhibition at 100 µM [13]: 28.1%; inhibition at 100 µM [14]: 42.5%; Activity [15]: 36.8347 U/ml; Activity [16]: 140.787 U/L; viability at 10 µM [17]: 76.6% |
| CCCCC(OC(C)=O)c1ccccc1C(=O)Oc1cc(C)nn1-c1ccc(Cl)cc1 (centres undefined) | 40.3% | 29.3% |  |  |  |  |
| CCCCC(OC(C)=O)c1ccccc1C(=O)Oc1cc(C(F)(F)F)nn1-c1ccccc1 (centres undefined) | 29.3% | 26.9% |  |  |  |  |
| CCCCC(OC(C)=O)c1ccccc1C(=O)Oc1cc(C(F)(F)F)nn1-c1ccc([N+](=O)[O-])cc1 (centres undefined) | 21.3% | 15.4% |  |  | 87.3% |  |
| CCCCC(OC(C)=O)c1ccccc1C(=O)Oc1cc(C(F)(F)F)nn1-c1ccc(OC)cc1 (centres undefined) | 37.7% | 19.9% |  |  |  |  |
| CCCCC(OC(C)=O)c1ccccc1C(=O)Oc1cc(C(F)(F)F)nn1-c1cccc(Cl)c1 (centres undefined) | 21.2% | 31.2% |  |  |  |  |
| CCCCC(OC(C)=O)c1ccccc1C(=O)O (centres undefined) | 27.7% | 17.7% | 17.6015 U/ml | 56.1954 U/L |  | Activity [12]: Active |
| CCCCC(OC(C)=O)c1ccccc1C(=O)Oc1cc(C)nn1-c1ccc(C)cc1 (centres undefined) | 20.5% | 21.3% |  |  | 86% |  |
| CCCCC(OC(C)=O)c1ccccc1C(=O)Oc1cc(C(F)(F)F)nn1-c1ccc(C)cc1 (centres undefined) | 40.7% | 25.5% |  |  |  |  |
